Laboratory results as given in ChEMBL document CHEMBL1268976, “Stereocontrolled facile synthesis and antimicrobial activity of oximes and oxime ethers of diversely substituted bispidines” (2010).
In brackets after ≈: the same amount, converted by molar mass.

Columns and labels:
Type in all cases: functional
Bacillus subtilis = assay: Antibacterial activity against Bacillus subtilis by broth microdilution method
Procedure, shortened: (§1)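 In vitro broth microdilution following the NCCLS standard for bacteria (M7-A5). The test panel was Bacillus subtilis, Staphylococcus aureus, Klebsiella pneumoniae and Pseudomonas aeruginosa.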

Staphylococcus aureus = assay: Antibacterial activity against Staphylococcus aureus by broth microdilution method; procedure, shortened: as §1
Klebsiella pneumoniae [1] = assay: Antibacterial activity against Klebsiella pneumoniae by broth microdilution method; procedure, shortened: as §1
Pseudomonas aeruginosa [2] = assay: Antibacterial activity against Pseudomonas aeruginosa by broth microdilution method; procedure, shortened: as §1
Candida albicans = assay: Antifungal activity against Candida albicans by broth microdilution method
Procedure, shortened: (§2)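 Fungal panel of Candida albicans, Candida parapsilosis, Aspergillus niger and Cryptococcus neoformans, tested in vitro by standard NCCLS broth microdilution. The yeast susceptibility reference cited is M27-A.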

Candida parapsilosis = assay: Antifungal activity against Candida parapsilosis by broth microdilution method; settings: Lodderomyces parapsilosis; procedure, shortened: as §2
Aspergillus niger = assay: Antifungal activity against Aspergillus niger by broth microdilution method; procedure, shortened: as §2
Cryptococcus neoformans = assay: Antimicrobial activity against Cryptococcus neoformans by broth microdilution method; procedure, shortened: as §2
Klebsiella pneumoniae [3] = assay: Ratio of compound MIC90 to gentamicin MIC90 for Klebsiella pneumoniae
Pseudomonas aeruginosa [4] = assay: Ratio of gentamicin MIC90 to compound MIC90 for Pseudomonas aeruginosa

| Compound | MIC90 (Bacillus subtilis) | MIC90 (Staphylococcus aureus) | MIC90 (Klebsiella pneumoniae [1]) | MIC90 (Pseudomonas aeruginosa [2]) | MIC90 (Candida albicans) | MIC90 (Candida parapsilosis) | MIC90 (Aspergillus niger) | MIC90 (Cryptococcus neoformans) | Ratio (Klebsiella pneumoniae [3]) | Ratio (Pseudomonas aeruginosa [4]) |
| --- | --- | --- | --- | --- | --- | --- | --- | --- | --- | --- |
| CCCOc1ccc(C2NC(c3ccc(OCCC)cc3)C3C(=NOC)C2C(c2ccc(OCCC)cc2)NC3c2ccc(OCCC)cc2)cc1 (configuration not stated) | > 128 µg/mL | > 128 µg/mL | 16 µg/mL (≈ 22.7 µM) | 64 µg/mL (≈ 90.7 µM) | > 128 µg/mL | > 128 µg/mL | 16 µg/mL (≈ 22.7 µM) | 32 µg/mL (≈ 45.3 µM) | 8 |  |
| CON=C1C2C(c3ccccc3C)NC(c3ccccc3C)C1C(c1ccccc1C)NC2c1ccccc1C (configuration not stated) | > 128 µg/mL | > 128 µg/mL | 16 µg/mL (≈ 30.2 µM) | 16 µg/mL (≈ 30.2 µM) | 64 µg/mL (≈ 121 µM) | 8 µg/mL (≈ 15.1 µM) | 64 µg/mL (≈ 121 µM) | > 128 µg/mL | 8 |  |
| ON=C1C2C(c3ccc(OCc4ccccc4)cc3)NC(c3ccc(OCc4ccccc4)cc3)C1C(c1ccc(OCc3ccccc3)cc1)NC2c1ccc(OCc2ccccc2)cc1 (configuration not stated) | > 128 µg/mL | > 128 µg/mL | > 128 µg/mL | > 128 µg/mL | > 128 µg/mL | > 128 µg/mL | 128 µg/mL (≈ 145 µM) | > 128 µg/mL |  |  |
| CON=C1C2C(c3ccc(Cl)cc3)NC(c3ccc(Cl)cc3)C1C(c1ccc(Cl)cc1)NC2c1ccc(Cl)cc1 (configuration not stated) | 128 µg/mL (≈ 209 µM) | 32 µg/mL (≈ 52.3 µM) | 4 µg/mL (≈ 6.54 µM) | 8 µg/mL (≈ 13.1 µM) | 4 µg/mL (≈ 6.54 µM) | > 128 µg/mL | 16 µg/mL (≈ 26.2 µM) | > 128 µg/mL |  |  |
| COc1ccccc1C1NC(c2ccccc2OC)C2C(=NO)C1C(c1ccccc1OC)NC2c1ccccc1OC (configuration not stated) | > 128 µg/mL | > 128 µg/mL | 64 µg/mL (≈ 110 µM) | 16 µg/mL (≈ 27.6 µM) | > 128 µg/mL | 32 µg/mL (≈ 55.2 µM) | 16 µg/mL (≈ 27.6 µM) | 32 µg/mL (≈ 55.2 µM) |  |  |
| ON=C1C2C(c3cccc(F)c3)NC(c3cccc(F)c3)C1C(c1cccc(F)c1)NC2c1cccc(F)c1 (configuration not stated) | 128 µg/mL (≈ 241 µM) | > 128 µg/mL | 64 µg/mL (≈ 120 µM) | 64 µg/mL (≈ 120 µM) | 32 µg/mL (≈ 60.2 µM) | > 128 µg/mL | 64 µg/mL (≈ 120 µM) | > 128 µg/mL |  |  |
| CON=C1C2C(c3cccc(Oc4ccccc4)c3)NC(c3cccc(Oc4ccccc4)c3)C1C(c1cccc(Oc3ccccc3)c1)NC2c1cccc(Oc2ccccc2)c1 (configuration not stated) | > 128 µg/mL | > 128 µg/mL | > 128 µg/mL | > 128 µg/mL | 64 µg/mL (≈ 76 µM) | 128 µg/mL (≈ 152 µM) | 128 µg/mL (≈ 152 µM) | > 128 µg/mL |  |  |
| ON=C1C2C(c3cccc(Cl)c3)NC(c3cccc(Cl)c3)C1C(c1cccc(Cl)c1)NC2c1cccc(Cl)c1 (configuration not stated) | > 128 µg/mL | > 128 µg/mL | > 128 µg/mL | 64 µg/mL (≈ 107 µM) | > 128 µg/mL | > 128 µg/mL | 64 µg/mL (≈ 107 µM) | > 128 µg/mL |  |  |
| CCOc1ccccc1C1NC(c2ccccc2OCC)C2C(=NO)C1C(c1ccccc1OCC)NC2c1ccccc1OCC (configuration not stated) | > 128 µg/mL | > 128 µg/mL | 64 µg/mL (≈ 101 µM) | 32 µg/mL (≈ 50.3 µM) | > 128 µg/mL | > 128 µg/mL | 32 µg/mL (≈ 50.3 µM) | 64 µg/mL (≈ 101 µM) |  |  |
| CON=C1C2C(c3cccc(F)c3)NC(c3cccc(F)c3)C1C(c1cccc(F)c1)NC2c1cccc(F)c1 (configuration not stated) | > 128 µg/mL | > 128 µg/mL | 64 µg/mL (≈ 117 µM) | 16 µg/mL (≈ 29.3 µM) | 32 µg/mL (≈ 58.7 µM) | > 128 µg/mL | 16 µg/mL (≈ 29.3 µM) | > 128 µg/mL |  |  |
| CCc1ccc(C2NC(c3ccc(CC)cc3)C3C(=NOC)C2C(c2ccc(CC)cc2)NC3c2ccc(CC)cc2)cc1 (configuration not stated) | > 128 µg/mL | > 128 µg/mL | 64 µg/mL (≈ 109 µM) | 32 µg/mL (≈ 54.6 µM) | 128 µg/mL (≈ 218 µM) | 32 µg/mL (≈ 54.6 µM) | > 128 µg/mL | > 128 µg/mL |  |  |
| Cc1ccccc1C1NC(c2ccccc2C)C2C(=NO)C1C(c1ccccc1C)NC2c1ccccc1C (configuration not stated) | > 128 µg/mL | 128 µg/mL (≈ 248 µM) | > 128 µg/mL | 32 µg/mL (≈ 62.1 µM) | 64 µg/mL (≈ 124 µM) | 8 µg/mL (≈ 15.5 µM) | 64 µg/mL (≈ 124 µM) | > 128 µg/mL |  |  |
| CON=C1C2C(c3ccccc3)NC(c3ccccc3)C1C(c1ccccc1)NC2c1ccccc1 (configuration not stated) | > 128 µg/mL | > 128 µg/mL | > 128 µg/mL | 128 µg/mL (≈ 270 µM) | 128 µg/mL (≈ 270 µM) | > 128 µg/mL | > 128 µg/mL | > 128 µg/mL |  |  |
| ON=C1C2C(c3ccccc3Br)NC(c3ccccc3Br)C1C(c1ccccc1Br)NC2c1ccccc1Br (configuration not stated) | > 128 µg/mL | > 128 µg/mL | > 128 µg/mL | > 128 µg/mL | > 128 µg/mL | > 128 µg/mL | > 128 µg/mL | > 128 µg/mL |  |  |

Compounds with a lower MIC90 (Bacillus subtilis), results first:

| MIC90 (Bacillus subtilis) | MIC90 (Staphylococcus aureus) | MIC90 (Klebsiella pneumoniae [1]) | MIC90 (Pseudomonas aeruginosa [2]) | MIC90 (Candida albicans) | MIC90 (Candida parapsilosis) | MIC90 (Aspergillus niger) | MIC90 (Cryptococcus neoformans) | Compound | Ratio (Klebsiella pneumoniae [3]) | Ratio (Pseudomonas aeruginosa [4]) |
| --- | --- | --- | --- | --- | --- | --- | --- | --- | --- | --- |
| 64 µg/mL (≈ 108 µM) | > 128 µg/mL | 8 µg/mL (≈ 13.5 µM) | 16 µg/mL (≈ 26.9 µM) | 64 µg/mL (≈ 108 µM) | 32 µg/mL (≈ 53.9 µM) | 4 µg/mL (≈ 6.74 µM) | 8 µg/mL (≈ 13.5 µM) | CON=C1C2C(c3ccccc3OC)NC(c3ccccc3OC)C1C(c1ccccc1OC)NC2c1ccccc1OC (configuration not stated) | 4 |  |
| 64 µg/mL (≈ 121 µM) | > 128 µg/mL | 8 µg/mL (≈ 15.1 µM) | 4 µg/mL (≈ 7.55 µM) | 64 µg/mL (≈ 121 µM) | 2 µg/mL (≈ 3.78 µM) | 64 µg/mL (≈ 121 µM) | > 128 µg/mL | CON=C1C2C(c3ccc(C)cc3)NC(c3ccc(C)cc3)C1C(c1ccc(C)cc1)NC2c1ccc(C)cc1 (configuration not stated) | 4 | 4 |
| 64 µg/mL (≈ 108 µM) | 32 µg/mL (≈ 53.9 µM) | > 128 µg/mL | 16 µg/mL (≈ 26.9 µM) | > 128 µg/mL | 128 µg/mL (≈ 216 µM) | 16 µg/mL (≈ 26.9 µM) | 16 µg/mL (≈ 26.9 µM) | CON=C1C2C(c3ccc(OC)cc3)NC(c3ccc(OC)cc3)C1C(c1ccc(OC)cc1)NC2c1ccc(OC)cc1 (configuration not stated) |  |  |
| 64 µg/mL (≈ 97.3 µM) | > 128 µg/mL | 8 µg/mL (≈ 12.2 µM) | 4 µg/mL (≈ 6.08 µM) | 32 µg/mL (≈ 48.6 µM) | 16 µg/mL (≈ 24.3 µM) | 4 µg/mL (≈ 6.08 µM) | 8 µg/mL (≈ 12.2 µM) | CON=C1C2C(c3ccc(SC)cc3)NC(c3ccc(SC)cc3)C1C(c1ccc(SC)cc1)NC2c1ccc(SC)cc1 (configuration not stated) | 4 | 4 |
| 64 µg/mL (≈ 120 µM) | > 128 µg/mL | 32 µg/mL (≈ 60.2 µM) | 16 µg/mL (≈ 30.1 µM) | 32 µg/mL (≈ 60.2 µM) | 64 µg/mL (≈ 120 µM) | 4 µg/mL (≈ 7.53 µM) | > 128 µg/mL | ON=C1C2C(c3ccccc3F)NC(c3ccccc3F)C1C(c1ccccc1F)NC2c1ccccc1F (configuration not stated) |  |  |
| 64 µg/mL (≈ 91.7 µM) | > 128 µg/mL | 16 µg/mL (≈ 22.9 µM) | 64 µg/mL (≈ 91.7 µM) | > 128 µg/mL | 32 µg/mL (≈ 45.9 µM) | 64 µg/mL (≈ 91.7 µM) | > 128 µg/mL | C=CCOc1ccc(C2NC(c3ccc(OCC=C)cc3)C3C(=NOC)C2C(c2ccc(OCC=C)cc2)NC3c2ccc(OCC=C)cc2)cc1 (configuration not stated) |  |  |
